Data from ChEMBL document CHEMBL1275449, “Potent in vitro antifungal activities of naturally occurring acetylenic acids” (Antimicrob Agents Chemother, 2008).
Active and inactive are the calls of the source. The calls are words filed in the database; no cut-off is given here.

Legend:
SK-OV-3 = test: Cytotoxicity against human SKOV3 cells up to 32 uM by neutral red method; type: cell-based
How it was run: (§1)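 Neutral red uptake cytotoxicity, top concentration 32 μM.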

Trichophyton rubrum [1] = test: Antifungal activity against Trichophyton rubrum ATCC 10218 at 162.1 uM after 5 days by CLSI method; type: functional, organism-based
Candida albicans [2] = test: Antifungal activity against Candida albicans ATCC 90028 after 48 hrs by CLSI method; type: functional, organism-based; conditions: ATCC 90028, 48 h
How it was run: (§2)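 CLSI broth microdilution. Colonies from 24–72 h SD agar suspended in saline and sized by OD630 standard curve. Inoculum 1.5 × 10³ CFU/ml (final) in RPMI 1640 (0.2% dextrose, 0.03% glutamine, 0.165 M MOPS, pH 7.0). Twofold dilutions (11 levels) from 20% DMSO-saline, in duplicate. 35°C for 48 h, OD530 read before and after. IC50 fitted from % growth. MIC: no detectable growth. MFC: subculture onto SD agar.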

Candida albicans [3] = test: Antifungal activity against Candida albicans ATCC 200955 at 162.1 uM after 48 hrs by CLSI method; type: functional, organism-based
How it was run: (§3)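 Candida inocula came from 24–72-h SD agar colonies suspended in saline. They were diluted by OD630 standard curve into RPMI 1640 (0.2% dextrose, 0.03% glutamine, 0.165 M MOPS, pH 7.0) to 1.5 × 10³ CFU/ml. Compounds were run as 11 twofold dilutions in 20% DMSO-saline, in duplicate, at 35°C for 48 h, with OD530 read before and after. Percent growth at the top concentration, IC50, MIC, and MFC (SD agar plating) were derived.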

Pichia kudriavzevii [4] = test: Antifungal activity against Candida krusei ATCC 6258 at 162.1 uM after 48 hrs by CLSI method; type: functional, organism-based; how it was run: as §3
Candida albicans [5] = test: Antifungal activity against Candida albicans ATCC 14053 after 48 hrs by CLSI method; type: functional, organism-based; conditions: ATCC 14053, 48 h; how it was run: as §2
[6] = test system: Trichophyton mentagrophytes; test: Antifungal activity against Trichophyton mentagrophytes ATCC 9533 at 162.1 uM after 5 days by CLSI method; type: functional, organism-based
LLC-PK1 = test: Cytotoxicity against pig LLC-PK1 cells up to 32 uM by neutral red method; type: cell-based, Sus scrofa; how it was run: as §1
Candida albicans [7] = test: Antifungal activity against Candida albicans ATCC 32354 at 162.1 uM after 48 hrs by CLSI method; type: functional, organism-based; how it was run: as §3
Candida albicans [8] = test: Antifungal activity against Candida albicans ATCC 60193 after 48 hrs by CLSI method; type: functional, organism-based; conditions: ATCC 60193, 48 h; how it was run: as §2
Trichophyton rubrum [9] = test: Antifungal activity against Trichophyton rubrum ATCC MYA-4438 at 162.1 uM after 5 days by CLSI method; type: functional, organism-based
Pichia kudriavzevii [10] = test: Antifungal activity against Candida krusei ATCC 6258 after 48 hrs by CLSI method; type: functional, organism-based; conditions: ATCC 6258, 48 h; how it was run: as §3
Aspergillus fumigatus [11] = test: Antifungal activity against Aspergillus fumigatus ATCC 90906 at 162.1 uM after 48 hrs by CLSI method; type: functional, organism-based
Aspergillus flavus = test: Antifungal activity against Aspergillus flavus ATCC 204304 at 162.1 uM after 48 hrs by CLSI method; type: functional, organism-based
Candida albicans [12] = test: Antifungal activity against Fluconazole resistant Candida albicans isolate 1 at 162.1 uM after 48 hrs by CLSI method; type: functional, organism-based
How it was run: (§4)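 Candida in CLSI broth microdilution. Saline colony suspension set to 1.5 × 10³ CFU/ml (final) in MOPS-buffered RPMI 1640, pH 7.0. Test agent given as twofold serial dilutions in 20% DMSO-saline, duplicate wells. 35°C for 48 h. Growth read as OD530 before and after incubation. Percent inhibition scored at the highest test concentration.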

Candida albicans [13] = test: Antifungal activity against Fluconazole resistant Candida albicans isolate 17 at 162.1 uM after 48 hrs by CLSI method; type: functional, organism-based; how it was run: as §4
Candida albicans [14] = test: Antifungal activity against Candida albicans ATCC 60193 at 162.1 uM after 48 hrs by CLSI method; type: functional, organism-based; how it was run: as §3
Candida albicans [15] = test: Antifungal activity against Fluconazole resistant Candida albicans clinical isolate 17 after 48 hrs by CLSI method; type: functional, organism-based; how it was run: as §2
[16] = test system: Trichophyton mentagrophytes; test: Antifungal activity against Trichophyton mentagrophytes ATCC MYA-4439 by CLSI method; type: functional, organism-based
How it was run: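 Growth scraped from 1- to 6-week-old potato dextrose slants and filtered through Miracloth. Diluted in 5% Alamar blue-RPMI 1640 (MOPS pH 7.0) to 2.7 × 10⁴ CFU/ml. Eleven twofold dilutions in duplicate. Fluorescence at 544 nm excitation/590 nm emission read before and after 35°C, 5 days. IC50 fitted from percent growth. MIC taken as no detectable growth; MFC from clear or blue wells plated on PD agar.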

Candida albicans [17] = test: Antifungal activity against Candida albicans ATCC 32354 after 48 hrs by CLSI method; type: functional, organism-based; conditions: ATCC 32354, 48 h; how it was run: as §2
Vero = test: Cytotoxicity against African green monkey Vero cells up to 32 uM by neutral red method; type: cell-based; conditions: chlorocebus sabaeus; how it was run: as §1
Aspergillus fumigatus [18] = test: Antifungal activity against Aspergillus fumigatus ATCC 90906 after 48 h by CLSI method; conditions: ATCC 90906, 48 h
Candida tropicalis = test: Antifungal activity against Candida tropicalis ATCC 750 at 162.1 uM after 48 hrs by CLSI method; type: functional, organism-based
How it was run: (§5)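 Yeast suspensions made from 3-5 colonies off 24-72 h SD agar plates in saline. They were diluted by OD630 standard curve in RPMI 1640 (0.2% dextrose, 0.03% glutamine, 0.165 M MOPS, pH 7.0) to 1.5 × 10³ CFU/ml. Twofold dilutions (11 concentrations, 20% DMSO-saline) run in duplicate. OD530 read before and after 35°C, 48 h. Line values are top test concentrations; no-growth endpoints give MIC/MFC.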

SK-MEL = test: Cytotoxicity against human SK-MEL cells up to 32 uM by neutral red method; type: cell-based; how it was run: as §1
Candida parapsilosis = test: Antifungal activity against Candida parapsilosis ATCC 22019 at 162.1 uM after 48 hrs by CLSI method; type: functional, organism-based; how it was run: as §5
Cryptococcus neoformans [19] = test: Antifungal activity against Cryptococcus neoformans ATCC 90113 at 162.1 uM after 72 hrs by CLSI method; type: functional, organism-based
How it was run: (§6)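 SD broth replaced RPMI because growth in RPMI was poor; other CLSI conditions were kept. Inoculum was 1.5 × 10³ CFU/ml from colonies on SD agar, checked by plating. Twofold serial dilutions (11 concentrations) in 20% DMSO-saline were tested in duplicate. OD530 was read before and after incubation at 35°C for 72 h. Percent growth gave IC50; the MIC is the lowest concentration with no detectable growth.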

BT-549 = test: Cytotoxicity against human BT549 cells up to 32 uM by neutral red method; type: cell-based; how it was run: as §1
Candida albicans [20] = test: Antifungal activity against Candida albicans ATCC 90028 at 162.1 uM after 48 hrs by CLSI method; type: functional, organism-based; how it was run: as §3
Candida albicans [21] = test: Antifungal activity against Fluconazole resistant Candida albicans clinical isolate 1 after 48 hrs by CLSI method; type: functional, organism-based; how it was run: as §2
Candida albicans [22] = test: Antifungal activity against Candida albicans ATCC 200955 after 48 hrs by CLSI method; type: functional, organism-based; conditions: ATCC 200955, 48 h; how it was run: as §2
Aspergillus niger = test: Antifungal activity against Aspergillus niger ATCC 16404 at 162.1 uM after 48 hrs by CLSI method; type: functional, organism-based
Nakaseomyces glabratus = test: Antifungal activity against Candida glabrata ATCC 90030 at 162.1 uM after 48 hrs by CLSI method; type: functional, organism-based; how it was run: as §3
Aspergillus fumigatus [23] = test: Antifungal activity against Aspergillus fumigatus ATCC 204305 after 48 h by CLSI method; conditions: ATCC 204305, 48 h
Cryptococcus neoformans [24] = test: Antifungal activity against Cryptococcus neoformans ATCC 66031 at 162.1 uM after 72 hrs by CLSI method; type: functional, organism-based; how it was run: as §6
KB = test: Cytotoxicity against human KB cells up to 32 uM by neutral red method; type: cell-based; how it was run: as §1
Candida albicans [25] = test: Antifungal activity against Candida albicans ATCC 14053 at 162.1 uM after 48 hrs by CLSI method; type: functional, organism-based
[26] = test system: Trichophyton mentagrophytes; test: Antifungal activity against Trichophyton mentagrophytes ATCC MYA-4439 at 162.1 uM after 5 days by CLSI method; type: functional, organism-based
Aspergillus fumigatus [27] = test: Antifungal activity against Aspergillus fumigatus ATCC 204305 at 162.1 uM after 48 hrs by CLSI method; type: functional, organism-based

SMILES: CCCCCCCCCCCCCC#CCCCCC(=O)O [6-ICOSYNOIC ACID]
- Activity (SK-OV-3): Non-toxic
- Activity (Trichophyton rubrum [1]): inactive
- IC50 (Candida albicans [2]): 67.3 µM
- Activity (Candida albicans [3]): inactive
- Activity (Pichia kudriavzevii [4]): inactive
- IC50 (Candida albicans [5]): > 162 µM
- Activity [6]: inactive
- Activity (LLC-PK1): Non-toxic
- Activity (Candida albicans [7]): inactive
- IC50 (Candida albicans [8]): 81 µM
- Activity (Trichophyton rubrum [9]): inactive
- IC50 (Pichia kudriavzevii [10]): 106 µM
- Activity (Aspergillus fumigatus [11]): inactive
- Activity (Aspergillus flavus): inactive
- Activity (Candida albicans [12]): inactive
- Activity (Candida albicans [13]): inactive
- Activity (Candida albicans [14]): inactive
- IC50 (Candida albicans [15]): 55 µM
- IC50 [16]: > 162 µM
- IC50 (Candida albicans [17]): > 162 µM
- Activity (Vero): Non-toxic
- IC50 (Aspergillus fumigatus [18]): 81 µM
- Activity (Candida tropicalis): inactive
- Activity (SK-MEL): Non-toxic
- Activity (Candida parapsilosis): inactive
- Activity (Cryptococcus neoformans [19]): inactive
- Activity (BT-549): Non-toxic
- Activity (Candida albicans [20]): inactive
- IC50 (Candida albicans [21]): 86.6 µM
- IC50 (Candida albicans [22]): 53.4 µM
- Activity (Aspergillus niger): inactive
- Activity (Nakaseomyces glabratus): inactive
- IC50 (Aspergillus fumigatus [23]): 32.3 µM
- Activity (Cryptococcus neoformans [24]): inactive
- Activity (KB): Non-toxic
- Activity (Candida albicans [25]): inactive
- Activity [26]: inactive
- Activity (Aspergillus fumigatus [27]): inactive
